Active and inactive are the calls of the source. No cut-off for these calls is given here.
What was measured:
[1] = Antiapoptotic activity against serum deprivation-induced human SK-N-BE(2) cells assessed as viable cells at 10 uM after 36 hrs incubation by DePsipher agent relative to control; format: functional
Outline: (§1)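 SK-N-BE(2) neuroblastoma cells grown in F12 with 10% FBS, Pen/Strep and fungizone at 37 °C. At 80% confluency they were serum-deprived for 24 h, then seeded at 1 x 10^6 cells per 2 mL serum-deprived medium containing compound in DMSO (1.25% v/v final). Cells were incubated 36 h, stained with DePsipher dye 20 min at 37 °C and run by flow cytometry (50 000 events; FL-1 green, FL-2 red). % viable = (Q1+Q2)/(Qtotal−Q3) x 100. Tests in triplicate.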

[2] = Antiapoptotic activity against serum deprivation-induced human SK-N-BE(2) cells assessed as improvement in cell health at 1 mM to 10 uM after 36 hrs incubation by DePsipher agent relative to 1.25% DMSO; format: functional; outline: as §1
Papio papio = species on record: Papio papio; assay: Inhibition of MAO-B in baboon liver mitochondrial fraction using MMTP substrate at 300 uM
[3] = Antiapoptotic activity against serum deprivation-induced human SK-N-BE(2) cells assessed as improvement in cell health at 1 mM to 10 uM after 36 hrs incubation by DePsipher agent relative to non-induced cells; format: functional; outline: as §1
[4] = Antiapoptotic activity against serum deprivation-induced human SK-N-BE(2) cells assessed as apoptotic cells at 1 mM to 10 uM after 36 hrs incubation by DePsipher agent relative to 1.25% DMSO; format: functional; outline: as §1

| Structure (SMILES) | Activity [1] | Activity [2] [%] | inhibition (Papio papio) | improvement in cell health [3] | Activity [4] [%] |
| --- | --- | --- | --- | --- | --- |
| COCCOC(=O)C1=C(C)NC(C)=C(C(=O)OC(C)C)C1c1cccc([N+](=O)[O-])c1 (stereo not drawn) | inactive | – | – | – | – |
| C#CCN(Cc1ccccc1)C12CC3CC(CC(C3)C1)C2 | 70% | 9 | 20.1% | – | – |
| C#CCN(C)[C@H](C)Cc1ccccc1 | 77% | – | 93.3% | – | – |
| C#CCN | 79% | – | 19.9% | – | – |
| OC1(C#Cc2ccccc2)C2C3CC4C5C3CC2C5C41 (racemic) | 98% | 9 | 73.3% | Active | 2.8 |
| c1ccc(CNC23OC4C5C6CC(C7C6C4C72)C53)cc1 (stereo not drawn) | 67% | 9 | 14.6% | – | – |
| C#CCN(CC#C)C12CC3CC(CC(C3)C1)C2 | 68% | 9 | 14% | – | – |
| C#CC12OC3(O)C4C5CC(C6C5C3(C)C61)C42 (racemic) | 100% | 9 | inactive | Active | 0.5 |
| C#CCNC12OC3C4C5CC(C6C5C3(C)C61)C42 (racemic) | 97% | 9 | 11.7% | Active | – |
| C#CCNC12OC3C4C5CC(C6C5C3C61)C42 (racemic) | 88% | 9 | inactive | – | – |
| C#CCN1C2C3C4CC5C6C4C2C6C1(O)C53 (racemic) | 93% | 9 | 5.83% | Active | – |
| C#CCN1C2C3C4CC5C6C4C2C6(C)C1(O)C53 (racemic) | 67% | 9 | 10.8% | – | – |

— ChEMBL document CHEMBL3259550, “Polycyclic propargylamine and acetylene derivatives as multifunctional neuroprotective agents” (Eur J Med Chem, 2014)
